What is called ILS is how much longer treated animals lived than controls.

This note sets out measurements from ChEMBL document CHEMBL1124443, “2'-Fluorinated isonucleosides. 1. Synthesis and biological activity of some methyl 2'-deoxy-2'-fluoro-2'-pyrimidinyl-D-arabinopyranosides” (J Med Chem, 1989).

Data set [1] relates to Mus musculus. Nature of the data set: Percent increase in life span of leukemic mice administered, with compound at 50 mg/kgx5, intraperitoneally. The format is functional. Conditions: ip, route intraperitoneal. The procedure, abridged:
(§1)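 Female DBA/2 mice (19–20 g) received 10^6 L1210 cells ip on day 0. Drug was given ip once daily for 5 consecutive days starting day 1. Survival was monitored daily. % ILS was derived from mean survival versus untreated mice.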

The subject of data set [2] is Mus musculus. Nature of the data set: Percent increase in life span of leukemic mice administered, with compound at 100 mg/kgx5, intraperitoneally. The format is functional. Conditions: ip, route intraperitoneal. The essentials:
as §1

The subject of data set [3] is Mus musculus. Nature of the data set: Percent increase in life span of leukemic mice administered, with compound at 25 mkdx3, on days 1,3,6. The format is functional. The procedure, abridged:
(§2)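 L1210 cells (10^6) were implanted ip on day 0 in female DBA/2 mice. Dosing was 5 or 25 mg/kg/day on days 1, 3 and 6 (3 doses). Daily survival monitoring; % increase in life span versus untreated controls.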

Data set [4] can be described thus: Therapeutic effect of compound (25 mkdx3) on mice with L1210/5-FU leukemia; No effect. Conditions: mouse.
The species entered for data set [5] is Mus musculus. The data set is described as follows: Weight loss in mice treated with compound at 200 mkdx5. The format is functional. The procedure, abridged: (§3)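 Female DBA/2 mice (19–20 g) bearing ip L1210 leukemia (10^6 cells, day 0) were dosed ip daily for 5 consecutive days starting on day 1. Mice were weighed daily, and weight loss was recorded as body weight in g.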

Data set [6] is filed under the species Mus musculus. The data set is described as follows: Weight loss in mice treated with compound at 50 mkdx5. The format is functional. The procedure, abridged:
as §3

In data set [7] the test system is Mus musculus. Nature of the data set: Percent increase in life span of leukemic mice administered, with compound at 5 mkdx3, on days 1,3,6. The format is functional. The essentials: as §2
For data set [8], the species on record is Mus musculus. The data set is described as follows: Weight loss in mice treated with compound at 100 mkdx5. The format is functional. The essentials:
as §3

For the compound `Nc1ccn([C@@H]2O[C@H](CO)[C@@H](O)[C@@H]2O)c(=O)n1` [CYTARABINE], the ILS at 50 mg/kg in the data set with Mus musculus [1] was determined as 104%. Moreover, the ILS at 100 mg/kg in the data set with Mus musculus [2] worked out at 126%.

Take `O=c1[nH]cc(F)c(=O)[nH]1` [FLUOROURACIL]: the ILS in the data set with Mus musculus [3] is reported as 88%; in data set [4], “No effect”; in the data set with Mus musculus [7] it was 41%. Also, the Weight loss in the data set listed under Mus musculus [5], in the data set listed under Mus musculus [6] and in the data set listed under Mus musculus [8] was 14 g throughout.
